{"source": "ChEMBL document CHEMBL4699431", "about": "“Design and synthesis of substituted (1-(benzyl)-1H-1,2,3-triazol-4-yl)(piperazin-1-yl)methanone conjugates: study on their apoptosis inducing ability and tubulin polymerization inhibition” (RSC Med Chem, 2020)", "key": {"Tubulin (Homo sapiens)": {"biological_target": "Tubulin (Homo sapiens) (UniProt P68371+Q9H4B7+P0DPH7+P68366+Q13509+Q71U36+P04350+Q3ZCM7+P07437+P68363+Q9BQE3+Q6PEY2+Q13885+Q9BVA1+Q9BUF5)", "assay": "Inhibition of tubulin polymerization in human BT-474 cells assessed as microtubule disruption at 2 uM by immunohistochemistry assay", "assay_type": "cell-based", "method_in_brief": "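Cells on glass coverslips exposed 48 h to 2 μM, with CA-4 as positive control. Fixed in 4% paraformaldehyde 20 min, permeabilized with 0.2% Triton X-100 5 min, held in methanol overnight at 4 °C, blocked in 1% BSA 60 min. Stained with α-tubulin antibody (1:1000, 2 h) then FITC anti-mouse secondary 1 h; microtubule network imaged by confocal microscopy.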"}, "BT-474 [1]": {"tested_on": "BT-474", "assay": "Cell cycle arrest in human BT-474 cells assessed as decrease in G0/G1 accumulation in phase at 0.5 uM by propidium iodide staining based flow cytometry(reference value: 60.53%)", "assay_type": "functional", "parameters": "scale not given: the % may be the effect or the level left", "method_in_brief": "(§1)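 Seeded at 1 x 10⁵ cells/well, after 24 h serum-starved 6 h to synchronize, then returned to FBS-containing medium and treated at 0.5, 1 and 2.5 μM. Harvested cells were PBS-washed, fixed in ice-cold 70% ethanol, stained with propidium iodide (50 μg/mL) plus RNase A for 20 min at 37 °C in the dark. About 10,000 events analysed by flow cytometry.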"}, "BT-474 [2]": {"tested_on": "BT-474", "assay": "Cell cycle arrest in human BT-474 cells assessed as increase in accumulation in G1 phase at 1 uM by propidium iodide staining based flow cytometry(reference value: 4.06%)", "assay_type": "functional", "method_in_brief": "as §1"}, "BT-474 [3]": {"tested_on": "BT-474", "assay": "Cell cycle arrest in human BT-474 cells assessed as increase in accumulation in G2/M phase at 2.5 uM by propidium iodide staining based flow cytometry(reference value: 19.35%)", "assay_type": "functional", "method_in_brief": "as §1"}, "BT-474 [4]": {"tested_on": "BT-474", "assay": "Cell cycle arrest in human BT-474 cells assessed as increase in accumulation in S phase at 2.5 uM by propidium iodide staining based flow cytometry(reference value: 2.22%)", "assay_type": "functional", "method_in_brief": "as §1"}, "BT-474 [5]": {"tested_on": "BT-474", "assay": "Induction of mitochondrial membrane potential loss in human BT-474 cells assessed as depolarized cell population (P2) at 2.5 uM incubated for 48 hrs by JC1 staining based flow cytometry (reference value: 0.48 %)", "assay_type": "functional", "method_in_brief": "(§2)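 Cells (1x10⁶/mL) adhered overnight, then exposed to 0.5, 1 and 2.5 μM for 48 h. Collected, PBS-washed, incubated with JC-1 dye (1 μM) for 30 min at 37 °C, washed twice, trypsinized, centrifuged and read by flow cytometry.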"}, "BT-474 [6]": {"tested_on": "BT-474", "assay": "Induction of mitochondrial membrane potential loss in human BT-474 cells assessed as depolarized cell population (P1) at 1 uM incubated for 48 hrs by JC1 staining based flow cytometry (reference value: 98.09 %)", "assay_type": "functional", "method_in_brief": "as §2"}, "BT-474 [7]": {"tested_on": "BT-474", "assay": "Induction of apoptosis in human BT-474 cells after 48 hrs by Annexin-V alexa fluor 488/PI staining based flow cytometry analysis", "conditions": "dose microM 0.5-2.5, time 48.0 hrs"}}, "note": "The source made the active and inactive calls. No cut-off for these calls is given here."}
{"smiles": "O=C(c1cn(Cc2cccc(Oc3ccccc3)c2)nn1)N1CCN(S(=O)(=O)c2ccc(Br)cc2)CC1", "values": [{"measurement": "inhibition", "setting": "Tubulin (Homo sapiens)", "value": "Active"}, {"measurement": "Activity", "setting": "BT-474 [1]", "value": 10.83, "unit": "%"}, {"measurement": "Activity", "setting": "BT-474 [2]", "value": 9.41, "unit": "%"}, {"measurement": "Activity", "setting": "BT-474 [3]", "value": 63.41, "unit": "%"}, {"measurement": "Activity", "setting": "BT-474 [4]", "value": 5.57, "unit": "%"}, {"measurement": "Activity", "setting": "BT-474 [5]", "value": 89.84, "unit": "%"}, {"measurement": "Activity", "setting": "BT-474 [6]", "value": 41.46, "unit": "%"}, {"measurement": "Activity", "setting": "BT-474 [7]", "value": "Dose-dependent effect"}]}
